Measured values pooled from the literature.
Lines come from different studies, so protocols differ.
Target: Mitogen-activated protein kinase 13 (MAPK13, Homo sapiens, UniProt O15264)
One construct used (O15264 1-365): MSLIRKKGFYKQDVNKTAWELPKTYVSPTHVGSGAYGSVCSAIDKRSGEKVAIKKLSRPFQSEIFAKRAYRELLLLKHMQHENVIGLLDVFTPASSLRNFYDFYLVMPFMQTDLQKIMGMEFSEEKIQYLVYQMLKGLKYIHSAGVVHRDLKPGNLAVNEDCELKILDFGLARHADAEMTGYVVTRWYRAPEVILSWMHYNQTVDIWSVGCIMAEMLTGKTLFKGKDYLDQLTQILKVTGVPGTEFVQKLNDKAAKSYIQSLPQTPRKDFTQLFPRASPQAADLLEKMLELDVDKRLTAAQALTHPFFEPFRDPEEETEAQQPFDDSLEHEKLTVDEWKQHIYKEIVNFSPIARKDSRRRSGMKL

Structure (SMILES) | test | setting | endpoint | value
CC1=C(C#N)[C@@H](c2ccc3[nH]nc(C)c3c2)C(C#N)=C(c2ccc(Cl)cc2)N1 | cell-free assay, competition with immobilised ligand | 1 µM | remaining binding | 100%
Cc1ccc(C(=O)Nc2ccc(CN3CCN(C)CC3)c(C(F)(F)F)c2)cc1C#Cc1cnc2cccnn12 | enzyme activity, inhibitor | 23.5 nM | remaining activity | 93%
CC/C(=N\NC(=O)NCc1cccc(O)c1)c1ccc(O)c(C)c1O | enzyme activity, inhibitor | 0.1 µM | inhibition | -2.6%
O=C1NC(=O)c2cc(Nc3ccc(F)cc3)c(Nc3ccc(F)cc3)cc21 | cell-free assay | 0.5 µM | remaining signal | 99.4%
O=C(Nc1ccc(Oc2ccc(F)cc2)cc1)N1CCc2ncccc2[C@H]1c1ccc(F)cc1 | cell-free assay, competition with immobilised ligand | 1 µM | remaining binding | 96%
COc1cc(-c2cc(-c3ccc(N4CCNCC4)cc3)cnc2C)cc(OC)c1OC | enzyme activity, inhibitor | 1 µM | inhibition | 1%
N#Cc1ccc(Nc2ccc3[nH]c(=O)[nH]c3c2)c(Cl)c1 | cell-free assay, competition with immobilised ligand | 1 µM | remaining binding | 100%
CC1(C)NC(=O)c2[nH]c3c(Cl)c(Cl)ccc3c2C1C#N (centres unmarked) | thermal stability, DSF | 10 µM | ΔTm | 0.9 °C
C[C@H](c1cccc(C#N)c1)n1cc(Cl)cc(C(N)=O)c1=N | cell-free assay, competition with immobilised ligand | 1 µM | remaining binding | 100%
CNC(=O)c1cc(Oc2ccc(NC(=O)Nc3ccc(Cl)c(C(F)(F)F)c3)cc2)ccn1 | enzyme activity, inhibitor | 10 µM | inhibition | 56%
O=C(NCc1ncc(C(F)(F)F)cc1Cl)c1ccc2c(c1)C1(CCS(=O)(=O)CC1)[C@@H](C1CC1)N2S(=O)(=O)c1ccc(F)cc1 | cell-free assay, competition with immobilised ligand | 1 µM | remaining binding | 86%
Nc1ncnc2occ(-c3ccc(NC(=O)Nc4cc(C(F)(F)F)ccc4F)cc3)c12 | cell-free assay, inhibitor | 20 µM | remaining signal | 0.4%
CN(C)C1CCN(CC#Cc2nn(C3CCCC3)c3nc(NCc4ccccc4)ncc23)C1 (centres unmarked) | enzyme activity, inhibitor, FRET | 10 µM | inhibition | 2%
CN1CC(Oc2cnc(C#N)cc2-c2ccn3nc(NC(=O)C4CC4)cc3c2)C1 | enzyme activity, inhibitor | 1 µM | inhibition | -1%
Cn1c2c(c3ccc(Cl)c(Cl)c31)C(C#N)C1(CCN(C(=O)OC(C)(C)C)CC1)NC2=O (racemic) | thermal stability, DSF | 10 µM | ΔTm | -0.1 °C
CCOc1cc(-c2nncn2C)ccc1Nc1ncc2cc(C)nc(NCC(C)(C)C)c2n1 | enzyme activity, inhibitor, FRET | 1 µM | inhibition | < 15%
CNCc1ccccc1-c1csc([C@H](C)Nc2nc(C)nc3cc(OC)c(OC)cc23)c1 | cell-free assay, competition with immobilised ligand | 1 µM | remaining binding | 100%
CCN(CC)CCNC(=O)c1c(C)[nH]c(/C=C2\C(=O)Nc3ccc(F)cc32)c1C | enzyme activity, inhibitor | 0.3 µM | inhibition | -17%
CCCS(=O)(=O)Nc1ccc(F)c(C(=O)c2c[nH]c3ncc(-c4ccc(Cl)cc4)cc23)c1F | enzyme activity, inhibitor | 1 µM | inhibition | < 10%
O=C(Nc1cnn(-c2csc(C(=O)NC3COC3)c2)c1)Nc1c(F)cccc1Cl | enzyme activity, inhibitor | 5 µM | remaining activity | 98.4%
